For data set [1], the system named is Micrococcus luteus. As to the kind of experiment: Antimicrobial activity against Micrococcus luteus ATCC 10240 after 24 hrs by Kirby-Bauer agar diffusion assay. Format: functional. An outline of the steps: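 Modified Kirby-Bauer well diffusion. Overnight LB cultures (18–24 h) were standardized in 0.9% saline to 0.5 McFarland and mixed into melted MHII agar at 47–50 °C, giving ~5×10³ CFU/mL. 9 mm wells received 50 µL of 2.0 mM compound in 10:1 MeOH:DMSO. Plates were incubated 24 h at 37 °C, then growth-inhibition zone diameter was measured (mm) by caliper.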
(In general: In agar diffusion tests the substance spreads into inoculated agar from a disc or well.)

Data set [2] concerns MCF7. As to the kind of experiment: Cytotoxicity against human MCF7 cells. Format: cell-based.
In data set [3] the test system is PC-3. Put plainly: Cytotoxicity against human PC3 cells. The class given is cell-based.
For data set [4], the system named is HeLa. As to the kind of experiment: Cytotoxicity against human HeLa cells. Format: cell-based.

Results on 28 compounds are retold here after ChEMBL document CHEMBL1914331, “N-O chemistry for antibiotics: discovery of N-alkyl-N-(pyridin-2-yl)hydroxylamine scaffolds as selective antibacterial agents using nitroso Diels-Alder and ene chemistry” (J Med Chem, 2011).

Regarding `O=C(Cc1ccccc1)N1OC2C=CC1CC2` (racemic), the “diameter of the inhibition zone (DIZ)” value in data set [1] is recorded as “<=14 mm”. The Activity result in data set [2], in data set [3] and in data set [4] was “Non-toxic” throughout.
Consider `O=C(c1ccccc1)N1OC2C=CC21` (racemic), for which the “diameter of the inhibition zone (DIZ)” value in data set [1] was “<=14 mm”. Besides, the Activity result in data set [2], in data set [3] and in data set [4] was “Non-toxic” throughout.
Turning to `CC(C)(C)OC(=O)N1OC2C=CC1C2` (racemic), the “diameter of the inhibition zone (DIZ)” value in data set [1] was “<=14 mm”. Besides, the Activity result in data set [2], in data set [3] and in data set [4] was “Non-toxic” in each case.
With `Brc1ccc(N2OC3C=CC2CC3)nc1` (racemic), the “diameter of the inhibition zone (DIZ)” value in data set [1] is reported as “<=14 mm”. Moreover, the Activity entry in data set [2], in data set [3] and in data set [4] was “Non-toxic” in each case.
Consider `Clc1ccc(N2OC3C=CC2C3)nc1` (racemic), for which the “diameter of the inhibition zone (DIZ)” value in data set [1] was “<=14 mm”. Also, the Activity result in data set [2], in data set [3] and in data set [4] was “Non-toxic” throughout.
As to `Brc1ccc(N2OC3C=CC2C3)nc1` (racemic), the “diameter of the inhibition zone (DIZ)” value in data set [1] is “<=14 mm”. Further, the Activity entry in data set [2], in data set [3] and in data set [4] was “Non-toxic” in each case.
Take `Cc1cccc(N2OC3C=CC2C3)n1` (racemic): in data set [1], the “diameter of the inhibition zone (DIZ)” value is listed as “<=14 mm”. The Activity entry in data set [2], in data set [3] and in data set [4] was “Non-toxic” throughout.
Regarding `Cc1cccc(N2OC3C=CC2CC3)n1` (racemic), the “diameter of the inhibition zone (DIZ)” value in data set [1] is recorded as “<=14 mm”. For the same compound, the Activity result in data set [2], in data set [3] and in data set [4] was “Non-toxic” each time.
For the compound `Cc1cc(N2OC3C=CC2C3)no1` (racemic), in data set [1], the “diameter of the inhibition zone (DIZ)” value is given as “<=14 mm”. Besides, the Activity entry in data set [2], in data set [3] and in data set [4] was “Non-toxic” throughout.
With `CO[C@@H]1C=C[C@@H](N(O)C(=O)Cc2ccccc2)C1` (racemic), the “diameter of the inhibition zone (DIZ)” value in data set [1] is listed as “<=14 mm”. Further, the Activity result in data set [2], in data set [3] and in data set [4] was “Non-toxic” each time.
As for `CC(C)(C)O[C@@H]1C=C[C@@H](N(O)C(=O)Cc2ccccc2)C1` (racemic), in data set [1], the “diameter of the inhibition zone (DIZ)” value was “<=14 mm”. The Activity entry in data set [2], in data set [3] and in data set [4] was “Non-toxic” in each case.
As for `CO[C@@H]1C=C[C@@H](N(O)C(=O)OC(C)(C)C)C1` (racemic), the “diameter of the inhibition zone (DIZ)” value in data set [1] is listed as “<=14 mm”. The Activity result in data set [2], in data set [3] and in data set [4] was “Non-toxic” each time.
Regarding `CO[C@@H]1C=C[C@@H](N(O)C(=O)Cc2ccccc2)CC1` (racemic), in data set [1], the “diameter of the inhibition zone (DIZ)” value is on record as “<=14 mm”. Besides, the Activity entry in data set [2], in data set [3] and in data set [4] was “Non-toxic” throughout.
Turning to `CO[C@@H]1C=CC[C@H]1N(O)C(=O)OC(C)(C)C` (racemic), the “diameter of the inhibition zone (DIZ)” value in data set [1] is “<=14 mm”. The Activity result in data set [2], in data set [3] and in data set [4] was “Non-toxic” each time.
With `O[C@H]1C=C[C@@H](N(O)c2ccc(Br)cn2)C1` (racemic), in data set [1], the “diameter of the inhibition zone (DIZ)” value is listed as above 14 mm. The Activity entry in data set [2], in data set [3] and in data set [4] was “Non-toxic” throughout.
For the compound `O[C@@H]1C=C[C@@H](N(O)c2ccc(Br)cn2)C1` (racemic), the “diameter of the inhibition zone (DIZ)” value in data set [1] is above 14 mm. Besides, the Activity entry in data set [2], in data set [3] and in data set [4] was “Non-toxic” throughout.
With `CC(C)(C)O[C@@H]1C=C[C@@H](N(O)c2ccc(Br)cn2)CC1` (racemic), the “diameter of the inhibition zone (DIZ)” value in data set [1] is recorded as above 14 mm. The Activity result in data set [2], in data set [3] and in data set [4] was “Non-toxic” in each case.
As to `C=CCO[C@@H]1C=C[C@@H](N(O)c2ccc(Br)cn2)CC1` (racemic), the “diameter of the inhibition zone (DIZ)” value in data set [1] is recorded as above 14 mm. In addition, the Activity result in data set [2], in data set [3] and in data set [4] was “Non-toxic” in each case.
`Cc1cccc(N(O)[C@@H]2C=C[C@@H](OC(C)C)CC2)n1` (racemic): the “diameter of the inhibition zone (DIZ)” value in data set [1] was above 14 mm. Also, the Activity entry in data set [2], in data set [3] and in data set [4] was “Non-toxic” each time.
`Cc1cccc(N(O)[C@@H]2C=C[C@@H](OC(C)(C)C)CC2)n1` (racemic): the “diameter of the inhibition zone (DIZ)” value in data set [1] is recorded as above 14 mm. In addition, the Activity entry in data set [2], in data set [3] and in data set [4] was “Non-toxic” throughout.
With `CO[C@@H]1C=CC[C@H]1N(O)c1ccc(Cl)cn1` (racemic), the “diameter of the inhibition zone (DIZ)” value in data set [1] is on record as above 14 mm. For the same compound, the Activity result in data set [2], in data set [3] and in data set [4] was “Non-toxic” throughout.
Consider `O[C@@H]1C=CC[C@H]1N(O)c1ccc(Br)cn1` (racemic), for which the “diameter of the inhibition zone (DIZ)” value in data set [1] is above 14 mm. The Activity result in data set [2], in data set [3] and in data set [4] was “Non-toxic” each time.
For the compound `O[C@@H]1C=CCC[C@H]1N(O)c1ccc(Br)cn1` (racemic), the “diameter of the inhibition zone (DIZ)” value in data set [1] is reported as above 14 mm. Moreover, the Activity entry in data set [2], in data set [3] and in data set [4] was “Non-toxic” each time.
As to `CO[C@@H]1C=CC[C@H]1N(O)c1ccc(Br)cn1` (racemic), the “diameter of the inhibition zone (DIZ)” value in data set [1] is given as above 14 mm. Moreover, the Activity result in data set [2], in data set [3] and in data set [4] was “Non-toxic” in each case.
For `CC(C)O[C@@H]1C=CC[C@H]1N(O)c1ccc(Br)cn1` (racemic), the “diameter of the inhibition zone (DIZ)” value in data set [1] is recorded as above 14 mm. For the same compound, the Activity result in data set [2], in data set [3] and in data set [4] was “Non-toxic” throughout.
As for `CC(C)O[C@@H]1C=CCC[C@H]1N(O)c1ccc(Br)cn1` (racemic), the “diameter of the inhibition zone (DIZ)” value in data set [1] was above 14 mm. The Activity result in data set [2], in data set [3] and in data set [4] was “Non-toxic” throughout.
As to `CC(C)(C)O[C@@H]1C=CCC[C@H]1N(O)c1ccc(Br)cn1` (racemic), the “diameter of the inhibition zone (DIZ)” value in data set [1] is above 14 mm. Moreover, the Activity entry in data set [2], in data set [3] and in data set [4] was “Non-toxic” throughout.
With `C=CCO[C@@H]1C=CCC[C@H]1N(O)c1ccc(Br)cn1` (racemic), the “diameter of the inhibition zone (DIZ)” value in data set [1] is above 14 mm. For the same compound, the Activity result in data set [2], in data set [3] and in data set [4] was “Non-toxic” in each case.
